This is an account of results in the M2OR odorant receptor database.

What all share (conditions): stereoisomer not certain
One assay deals with T1, Or10j5 (Mus musculus) (UniProt Q62007).
T1 sequence (whole entry): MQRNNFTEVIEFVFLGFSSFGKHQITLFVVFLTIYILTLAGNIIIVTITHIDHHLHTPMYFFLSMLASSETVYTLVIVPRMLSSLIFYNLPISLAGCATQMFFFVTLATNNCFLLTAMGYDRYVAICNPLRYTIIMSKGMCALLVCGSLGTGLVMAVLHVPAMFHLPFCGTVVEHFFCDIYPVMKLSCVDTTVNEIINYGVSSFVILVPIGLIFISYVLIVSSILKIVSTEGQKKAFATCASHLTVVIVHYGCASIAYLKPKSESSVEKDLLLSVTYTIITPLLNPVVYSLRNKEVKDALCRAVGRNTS
A digest of the protocol:
(§1)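 Transient luciferase assays in mammalian cell lines were common, though methods varied by source. The values come from published papers and their supplementary material, with extra details from the original authors when needed. Responsive refers to a measured signal the original authors judged statistically different from baseline, and non-responsive (inactive) to the remainder.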

The target of the next assay is T2, Or2c1 (Mus musculus) (UniProt P23275).
T2 sequence (whole entry): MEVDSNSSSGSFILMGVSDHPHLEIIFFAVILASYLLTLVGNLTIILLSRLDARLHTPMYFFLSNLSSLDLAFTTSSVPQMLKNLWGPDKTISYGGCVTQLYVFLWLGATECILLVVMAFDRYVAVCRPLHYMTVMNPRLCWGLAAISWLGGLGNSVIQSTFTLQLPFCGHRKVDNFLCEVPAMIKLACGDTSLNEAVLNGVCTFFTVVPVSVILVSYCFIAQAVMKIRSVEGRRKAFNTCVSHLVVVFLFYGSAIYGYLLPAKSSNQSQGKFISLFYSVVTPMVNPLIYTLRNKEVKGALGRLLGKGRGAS
A digest of the protocol: as §1

The next assay deals with T3, Or5ar1 (Mus musculus) (UniProt Q8VGS3).
T3 sequence (whole entry): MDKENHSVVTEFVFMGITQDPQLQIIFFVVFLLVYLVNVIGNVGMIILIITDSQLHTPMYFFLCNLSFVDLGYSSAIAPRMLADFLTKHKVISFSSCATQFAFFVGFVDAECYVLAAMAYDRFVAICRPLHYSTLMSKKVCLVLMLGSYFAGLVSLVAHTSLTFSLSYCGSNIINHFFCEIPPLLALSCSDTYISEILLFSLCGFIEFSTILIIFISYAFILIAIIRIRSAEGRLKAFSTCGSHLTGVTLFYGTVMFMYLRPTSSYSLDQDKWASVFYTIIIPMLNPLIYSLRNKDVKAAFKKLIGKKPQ
The method in brief: as §1

Another assay deals with T4, Or5p80 (Mus musculus) (UniProt Q8VG42).
T4 sequence (whole entry): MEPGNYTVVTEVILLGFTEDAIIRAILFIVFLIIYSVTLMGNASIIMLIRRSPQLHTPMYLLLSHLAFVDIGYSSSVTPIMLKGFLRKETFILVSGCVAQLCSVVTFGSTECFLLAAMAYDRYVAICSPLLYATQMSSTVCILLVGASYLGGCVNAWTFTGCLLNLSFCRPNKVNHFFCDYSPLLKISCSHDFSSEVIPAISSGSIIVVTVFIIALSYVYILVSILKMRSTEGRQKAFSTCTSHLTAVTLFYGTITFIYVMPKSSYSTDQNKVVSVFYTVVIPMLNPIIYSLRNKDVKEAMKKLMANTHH
The method in brief:
as §1

The next assay deals with T5, Or7a40 (Mus musculus) (UniProt Q9JHB2).
T5 sequence (whole entry): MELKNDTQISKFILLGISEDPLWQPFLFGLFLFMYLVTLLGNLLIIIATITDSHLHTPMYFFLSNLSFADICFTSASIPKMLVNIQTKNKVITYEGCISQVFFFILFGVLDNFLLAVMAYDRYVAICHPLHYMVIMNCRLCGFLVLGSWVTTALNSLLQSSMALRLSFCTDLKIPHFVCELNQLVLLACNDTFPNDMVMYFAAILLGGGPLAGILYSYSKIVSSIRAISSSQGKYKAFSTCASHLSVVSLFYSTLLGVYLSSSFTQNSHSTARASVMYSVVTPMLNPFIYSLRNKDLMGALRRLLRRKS
A digest of the protocol:
as §1

In the next assay the target is T6, OR9Q1 (Homo sapiens) (UniProt Q8NGQ5).
T6 sequence (whole entry): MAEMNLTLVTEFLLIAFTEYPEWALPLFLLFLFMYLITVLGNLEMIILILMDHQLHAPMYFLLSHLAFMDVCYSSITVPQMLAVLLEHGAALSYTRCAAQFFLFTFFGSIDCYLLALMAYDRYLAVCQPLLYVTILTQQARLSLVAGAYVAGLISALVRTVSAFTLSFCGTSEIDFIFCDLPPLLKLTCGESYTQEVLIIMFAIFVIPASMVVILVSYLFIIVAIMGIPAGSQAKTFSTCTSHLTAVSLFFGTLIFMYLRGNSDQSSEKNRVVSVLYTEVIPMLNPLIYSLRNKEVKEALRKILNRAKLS
The method in brief: as §1

In another assay the test system is T7, OR9Q1 A83T.
T7 sequence (whole entry): T6 sequence (whole entry) with A83T
The method in brief:
as §1

In another assay the target is T8, OR9Q2 (Homo sapiens) (UniProt Q8NGE9).
T8 sequence (whole entry): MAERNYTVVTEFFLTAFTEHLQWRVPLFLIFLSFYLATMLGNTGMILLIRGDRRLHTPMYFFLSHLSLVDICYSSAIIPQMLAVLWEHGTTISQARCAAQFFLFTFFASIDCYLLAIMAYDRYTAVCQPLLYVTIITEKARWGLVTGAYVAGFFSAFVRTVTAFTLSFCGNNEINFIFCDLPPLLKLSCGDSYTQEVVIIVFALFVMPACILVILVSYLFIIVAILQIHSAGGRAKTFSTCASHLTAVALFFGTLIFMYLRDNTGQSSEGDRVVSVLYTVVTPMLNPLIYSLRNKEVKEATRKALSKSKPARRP
The method in brief: as §1

Another assay relates to T9, OR9Q2 C179R.
T9 sequence (whole entry): T8 sequence (whole entry) with C179R
A digest of the protocol: as §1

A further assay deals with T10, Or5k16 (Mus musculus) (UniProt Q7TS48).
T10 sequence (whole entry): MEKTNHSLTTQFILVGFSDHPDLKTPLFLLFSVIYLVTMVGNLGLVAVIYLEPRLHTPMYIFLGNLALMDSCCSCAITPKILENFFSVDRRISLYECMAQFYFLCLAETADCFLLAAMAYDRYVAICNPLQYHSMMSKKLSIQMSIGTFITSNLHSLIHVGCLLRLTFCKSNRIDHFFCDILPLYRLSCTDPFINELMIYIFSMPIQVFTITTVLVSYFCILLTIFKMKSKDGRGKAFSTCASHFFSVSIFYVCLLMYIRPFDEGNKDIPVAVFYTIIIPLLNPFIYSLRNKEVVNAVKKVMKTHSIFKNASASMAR
The method in brief: as §1

In a further assay the target is T11, Or5an6 (Mus musculus) (UniProt Q8VFV4).
T11 sequence (whole entry): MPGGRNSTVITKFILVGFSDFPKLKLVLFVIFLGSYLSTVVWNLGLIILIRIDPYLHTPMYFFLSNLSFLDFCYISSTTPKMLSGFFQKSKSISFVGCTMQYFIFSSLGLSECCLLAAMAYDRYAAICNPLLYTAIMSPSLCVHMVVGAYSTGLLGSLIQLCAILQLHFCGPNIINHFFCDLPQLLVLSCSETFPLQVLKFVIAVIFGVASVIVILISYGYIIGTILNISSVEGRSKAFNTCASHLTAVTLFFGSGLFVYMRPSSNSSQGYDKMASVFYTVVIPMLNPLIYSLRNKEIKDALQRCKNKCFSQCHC
The method in brief:
as §1

For another assay, the target named is T12, Or5p57 (Mus musculus) (UniProt Q8VEZ0).
T12 sequence (whole entry): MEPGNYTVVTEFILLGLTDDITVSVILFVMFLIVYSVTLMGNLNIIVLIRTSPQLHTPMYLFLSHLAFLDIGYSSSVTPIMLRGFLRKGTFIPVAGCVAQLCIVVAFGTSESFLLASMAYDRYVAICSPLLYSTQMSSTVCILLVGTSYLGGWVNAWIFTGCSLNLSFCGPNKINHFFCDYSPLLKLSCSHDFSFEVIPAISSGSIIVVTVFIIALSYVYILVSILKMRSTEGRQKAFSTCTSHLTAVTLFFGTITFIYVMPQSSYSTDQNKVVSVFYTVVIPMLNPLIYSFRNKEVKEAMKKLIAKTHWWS
A digest of the protocol:
as §1

For the next assay, the system named is Q8VF87 A279V. A digest of the protocol:
as §1

For another assay, the system named is Q8VF87 E162D. A digest of the protocol:
as §1

Another assay deals with Q8VF87 I202L. A digest of the protocol: as §1
The next assay has as its target T13, Or1m1 (Mus musculus) (UniProt Q8VFM9).
T13 sequence (whole entry): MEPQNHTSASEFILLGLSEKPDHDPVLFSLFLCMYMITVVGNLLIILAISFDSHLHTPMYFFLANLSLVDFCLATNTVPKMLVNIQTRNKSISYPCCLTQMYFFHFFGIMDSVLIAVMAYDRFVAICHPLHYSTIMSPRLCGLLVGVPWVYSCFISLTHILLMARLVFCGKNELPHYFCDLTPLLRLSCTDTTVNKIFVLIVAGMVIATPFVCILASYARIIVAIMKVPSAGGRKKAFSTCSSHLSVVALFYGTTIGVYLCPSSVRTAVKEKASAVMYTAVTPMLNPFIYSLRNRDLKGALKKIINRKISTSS
The method in brief: as §1

Positions count from the first letter of the chain named.
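Also: active if original authors judged signal statistically different from baseline.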

In the case of `CCCC(C)=O`, the “odorant receptor agonist call” value in the assay with Or10j5 (Mus musculus), with Or2c1 (Mus musculus), with Or5ar1 (Mus musculus), in the assay with Or5p80 (Mus musculus) and with Or7a40 (Mus musculus) was “inactive” in each case.
Turning to `CCCCCCCCCCCC(=O)O`, the “odorant receptor agonist call” value in the assay with Or10j5 (Mus musculus) was “inactive”.
Take `O=C(O)CCCCCCCCCCBr`: in the assay with Or10j5 (Mus musculus), the “odorant receptor agonist call” value is “inactive”.
On to `Cc1cnc(C)c(C)n1`, for which the “odorant receptor agonist call” value with OR9Q1 (Homo sapiens), in the assay with OR9Q1 A83T, with OR9Q2 (Homo sapiens), with OR9Q2 C179R and with Or5k16 (Mus musculus) was “inactive” each time.
`O=C(O)CCCCCCCCCC(=O)O`: the “odorant receptor agonist call” value with Or10j5 (Mus musculus) is “inactive”.
Regarding `CC(=O)c1c(C)c([N+](=O)[O-])c(C(C)(C)C)c([N+](=O)[O-])c1C`, the “odorant receptor agonist call” value with OR9Q1 (Homo sapiens) and with OR9Q2 (Homo sapiens) was “inactive” in each case. In addition, the “odorant receptor agonist call” value in the assay with Or5an6 (Mus musculus) is “active”.
As for `CCCCCCCC(=O)[O-].[H+]`, the “odorant receptor agonist call” value with Or10j5 (Mus musculus) and in the assay with Or2c1 (Mus musculus) was “active” each time. Besides, the “odorant receptor agonist call” value with Or5ar1 (Mus musculus), in the assay with Or5p57 (Mus musculus), with Or5p80 (Mus musculus) and with Or7a40 (Mus musculus) was “inactive” each time.
In the case of `O=C(O)CCCCCCCCCBr`, the “odorant receptor agonist call” value with Or10j5 (Mus musculus) is “inactive”.
Turning to `CCC(S)C(C)CO` (stereo not given), the “odorant receptor agonist call” value in the assay with OR9Q1 (Homo sapiens), with OR9Q2 (Homo sapiens), in the assay with Q8VF87 A279V, with Q8VF87 E162D and with Q8VF87 I202L was “inactive” in each case.
Regarding `CCCC(S)CCOC(C)=O` (stereo not given), the “odorant receptor agonist call” value in the assay with OR9Q1 (Homo sapiens), with OR9Q1 A83T, with OR9Q2 (Homo sapiens) and with OR9Q2 C179R was “inactive” throughout.
For `O=C1Cc2ccccc2O1`, the “odorant receptor agonist call” value in the assay with Or1m1 (Mus musculus), with Or5ar1 (Mus musculus), with Or5p80 (Mus musculus) and with Or7a40 (Mus musculus) was “inactive” throughout. For the same compound, the “odorant receptor agonist call” value with Or2c1 (Mus musculus) is “active”.
As for `C=C(C)C1CCC(C)C(=O)C1` (stereo not given), the “odorant receptor agonist call” value in the assay with Or1m1 (Mus musculus), with Or2c1 (Mus musculus), in the assay with Or5ar1 (Mus musculus), with Or5p80 (Mus musculus) and with Or7a40 (Mus musculus) was “inactive” in each case.
With `COc1cc(C(=O)O)ccc1O`, the “odorant receptor agonist call” value with Or1m1 (Mus musculus), with Or2c1 (Mus musculus), with Or5ar1 (Mus musculus), with Or5p80 (Mus musculus) and in the assay with Or7a40 (Mus musculus) was “inactive” in each case.
Consider `CC1CC=CCCCCCCCCCC(=O)C1` (stereo not given), for which the “odorant receptor agonist call” value in the assay with Or1m1 (Mus musculus) and with Or5ar1 (Mus musculus) was “inactive” each time. In addition, in the assay with Or5an6 (Mus musculus), the “odorant receptor agonist call” value was “active”.
